The source made the active and inactive calls. The calls are words filed in the database; no cut-off is given here.
Columns and labels:
Type in all cases: functional, cell-based
[1] = target: T1, Parathyroid hormone/parathyroid hormone-related peptide receptor (Homo sapiens) (UniProt Q03431); test: Agonist activity at extracellular domain truncate human PTH1 receptor expressed in GD5 cells assessed as induction of cAMP after 12 to 20 mins by luciferase reporter gene assay
T1 sequence (whole entry): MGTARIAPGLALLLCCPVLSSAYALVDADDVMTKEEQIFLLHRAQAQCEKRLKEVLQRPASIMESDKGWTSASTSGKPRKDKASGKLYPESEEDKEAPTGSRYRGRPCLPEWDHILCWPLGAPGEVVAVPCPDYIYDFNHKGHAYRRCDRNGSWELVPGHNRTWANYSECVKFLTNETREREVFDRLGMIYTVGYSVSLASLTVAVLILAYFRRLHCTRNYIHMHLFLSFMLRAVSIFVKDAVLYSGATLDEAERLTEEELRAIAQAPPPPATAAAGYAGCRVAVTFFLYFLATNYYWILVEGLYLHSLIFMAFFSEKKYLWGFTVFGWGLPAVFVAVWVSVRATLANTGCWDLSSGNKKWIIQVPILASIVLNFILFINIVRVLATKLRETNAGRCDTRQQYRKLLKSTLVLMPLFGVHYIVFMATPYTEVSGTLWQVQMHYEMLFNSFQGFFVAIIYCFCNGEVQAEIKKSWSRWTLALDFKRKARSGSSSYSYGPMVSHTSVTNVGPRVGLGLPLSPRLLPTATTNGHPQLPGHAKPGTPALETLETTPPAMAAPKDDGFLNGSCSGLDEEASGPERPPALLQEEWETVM
Summary of the method: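 HEK293-derived lines stably expressing Glosensor cAMP reporter plus full-length human PTHR1 (GP2.3) or ECD-truncated PTHR1 (GD5). Confluent monolayers preincubated at room temperature in CO2-independent medium with 0.5 mM D-luciferin until baseline stable (30 min), then varied agonist concentrations added. Maximal luminescence (12−20 min) used for sigmoidal variable-slope fits.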

[2] = target: T2, Parathyroid hormone/parathyroid hormone-related peptide receptor (Homo sapiens, UniProt Q03431); test: Agonist activity at human PTH1 receptor expressed in human GP2.3 cells assessed as induction of cAMP after 12 to 20 mins by luciferase reporter gene assay
T2 sequence (Q03431 whole entry): T1 sequence (whole entry)

[3] = target: T1, Parathyroid hormone/parathyroid hormone-related peptide receptor (Homo sapiens); test: Agonist activity at human PTH1 receptor expressed in human GP2.3 cells assessed as induction of cAMP after 12 to 20 mins by luciferase reporter gene assay relative to PTH(1 to 34 residues)-NH2

Row | SMILES | Activity [1] | EC50 [2] | fold change (FC) [3]
1 | CC[C@H](C)[C@H](NC(=O)[C@H](CCC(=O)O)NC(=O)[C@H](CO)NC(=O)[C@@H](NC(=O)[C@@H](N)CO)C(C)C)C(=O)N[C@@H](CCC(N)=O)C(=O)N[C@@H](CC(C)C)C(=O)N[C@@H](CCSC)C(=O)N[C@H]1CNC[C@@H]1C(=O)N[C@@H](CC(N)=O)C(=O)N[C@@H](CC(C)C)C(=O)NCC(=O)N[C@@H](CCCCN)C(=O)N[C@@H](Cc1cnc[nH]1)C(=O)N[C@@H](CC(C)C)C(=O)N[C@@H](CC(N)=O)C(=O)N[C@@H](CO)C(=O)N[C@@H](CCSC)C(=O)N[C@@H](CCC(=O)O)C(=O)N[C@@H](CCCNC(=N)N)C(=O)N[C@H](C(=O)N[C@@H](CCC(=O)O)C(=O)N[C@@H](Cc1c[nH]c2ccccc12)C(=O)N[C@@H](CC(C)C)C(=O)N[C@@H](CCCNC(=N)N)C(=O)N[C@@H](CCCCN)C(=O)N[C@@H](CCCCN)C(=O)N[C@@H](CC(C)C)C(=O)N[C@@H](CCC(N)=O)C(=O)N[C@@H](CC(=O)O)C(=O)N[C@H](C(=O)N[C@@H](Cc1cnc[nH]1)C(=O)N[C@@H](CC(N)=O)C(=O)N[C@@H](Cc1ccccc1)C(N)=O)C(C)C)C(C)C | Active | Not Active | –
2 | CC[C@H](C)[C@H](NC(=O)[C@H](CCC(=O)O)NC(=O)[C@H](CO)NC(=O)C[C@@H](NC(=O)[C@@H](N)CO)C(C)C)C(=O)N[C@@H](CCC(N)=O)C(=O)N[C@@H](CC(C)C)C(=O)N[C@@H](CCSC)C(=O)N[C@@H](Cc1cnc[nH]1)C(=O)N[C@@H](CC(N)=O)C(=O)N[C@@H](CC(C)C)C(=O)NCC(=O)N[C@@H](CCCCN)C(=O)N[C@@H](Cc1cnc[nH]1)C(=O)N[C@@H](CC(C)C)C(=O)N[C@@H](CC(N)=O)C(=O)N[C@@H](CO)C(=O)N[C@@H](CCSC)C(=O)N[C@@H](CCC(=O)O)C(=O)N[C@@H](CCCNC(=N)N)C(=O)N[C@H](C(=O)N[C@@H](CCC(=O)O)C(=O)N[C@@H](Cc1c[nH]c2ccccc12)C(=O)N[C@@H](CC(C)C)C(=O)N[C@@H](CCCNC(=N)N)C(=O)N[C@@H](CCCCN)C(=O)N[C@@H](CCCCN)C(=O)N[C@@H](CC(C)C)C(=O)N[C@@H](CCC(N)=O)C(=O)N[C@@H](CC(=O)O)C(=O)N[C@H](C(=O)N[C@@H](Cc1cnc[nH]1)C(=O)N[C@@H](CC(N)=O)C(=O)N[C@@H](Cc1ccccc1)C(N)=O)C(C)C)C(C)C | Active | – | 3.2
3 | CC[C@H](C)[C@H](NC(=O)C[C@@H](CCC(=O)O)NC(=O)[C@H](CO)NC(=O)[C@@H](NC(=O)[C@@H](N)CO)C(C)C)C(=O)N[C@@H](CCC(N)=O)C(=O)N[C@@H](CC(C)C)C(=O)N[C@@H](CCSC)C(=O)N[C@@H](Cc1cnc[nH]1)C(=O)N[C@@H](CC(N)=O)C(=O)N[C@@H](CC(C)C)C(=O)NCC(=O)N[C@@H](CCCCN)C(=O)N[C@@H](Cc1cnc[nH]1)C(=O)N[C@@H](CC(C)C)C(=O)N[C@@H](CC(N)=O)C(=O)N[C@@H](CO)C(=O)N[C@@H](CCSC)C(=O)N[C@@H](CCC(=O)O)C(=O)N[C@@H](CCCNC(=N)N)C(=O)N[C@H](C(=O)N[C@@H](CCC(=O)O)C(=O)N[C@@H](Cc1c[nH]c2ccccc12)C(=O)N[C@@H](CC(C)C)C(=O)N[C@@H](CCCNC(=N)N)C(=O)N[C@@H](CCCCN)C(=O)N[C@@H](CCCCN)C(=O)N[C@@H](CC(C)C)C(=O)N[C@@H](CCC(N)=O)C(=O)N[C@@H](CC(=O)O)C(=O)N[C@H](C(=O)N[C@@H](Cc1cnc[nH]1)C(=O)N[C@@H](CC(N)=O)C(=O)N[C@@H](Cc1ccccc1)C(N)=O)C(C)C)C(C)C | Active | – | 108

Results, then the compound that gave them:

Row | Activity [1] | EC50 [2] | fold change (FC) [3] | SMILES
4 | Active | – | 55 | CC[C@H](C)[C@H](NC(=O)[C@H](CCC(=O)O)NC(=O)C[C@H](CO)NC(=O)[C@@H](NC(=O)[C@@H](N)CO)C(C)C)C(=O)N[C@@H](CCC(N)=O)C(=O)N[C@@H](CC(C)C)C(=O)N[C@@H](CCSC)C(=O)N[C@@H](Cc1cnc[nH]1)C(=O)N[C@@H](CC(N)=O)C(=O)N[C@@H](CC(C)C)C(=O)NCC(=O)N[C@@H](CCCCN)C(=O)N[C@@H](Cc1cnc[nH]1)C(=O)N[C@@H](CC(C)C)C(=O)N[C@@H](CC(N)=O)C(=O)N[C@@H](CO)C(=O)N[C@@H](CCSC)C(=O)N[C@@H](CCC(=O)O)C(=O)N[C@@H](CCCNC(=N)N)C(=O)N[C@H](C(=O)N[C@@H](CCC(=O)O)C(=O)N[C@@H](Cc1c[nH]c2ccccc12)C(=O)N[C@@H](CC(C)C)C(=O)N[C@@H](CCCNC(=N)N)C(=O)N[C@@H](CCCCN)C(=O)N[C@@H](CCCCN)C(=O)N[C@@H](CC(C)C)C(=O)N[C@@H](CCC(N)=O)C(=O)N[C@@H](CC(=O)O)C(=O)N[C@H](C(=O)N[C@@H](Cc1cnc[nH]1)C(=O)N[C@@H](CC(N)=O)C(=O)N[C@@H](Cc1ccccc1)C(N)=O)C(C)C)C(C)C
5 | Active | – | 12 | CC[C@H](C)[C@H](NC(=O)[C@H](CCC(=O)O)NC(=O)[C@H](CO)NC(=O)[C@@H](NC(=O)[C@@H](N)CO)C(C)C)C(=O)N[C@@H](CCC(N)=O)C(=O)N[C@H](CC(=O)N[C@@H](CCSC)C(=O)N[C@@H](Cc1cnc[nH]1)C(=O)N[C@@H](CC(N)=O)C(=O)N[C@@H](CC(C)C)C(=O)NCC(=O)N[C@@H](CCCCN)C(=O)N[C@@H](Cc1cnc[nH]1)C(=O)N[C@@H](CC(C)C)C(=O)N[C@@H](CC(N)=O)C(=O)N[C@@H](CO)C(=O)N[C@@H](CCSC)C(=O)N[C@@H](CCC(=O)O)C(=O)N[C@@H](CCCNC(=N)N)C(=O)N[C@H](C(=O)N[C@@H](CCC(=O)O)C(=O)N[C@@H](Cc1c[nH]c2ccccc12)C(=O)N[C@@H](CC(C)C)C(=O)N[C@@H](CCCNC(=N)N)C(=O)N[C@@H](CCCCN)C(=O)N[C@@H](CCCCN)C(=O)N[C@@H](CC(C)C)C(=O)N[C@@H](CCC(N)=O)C(=O)N[C@@H](CC(=O)O)C(=O)N[C@H](C(=O)N[C@@H](Cc1cnc[nH]1)C(=O)N[C@@H](CC(N)=O)C(=O)N[C@@H](Cc1ccccc1)C(N)=O)C(C)C)C(C)C)CC(C)C
6 | Active | – | 160 | CC[C@H](C)[C@H](NC(=O)[C@H](CCC(=O)O)NC(=O)[C@H](CO)NC(=O)[C@@H](NC(=O)[C@@H](N)CO)C(C)C)C(=O)N[C@@H](CCC(N)=O)CC(=O)N[C@@H](CC(C)C)C(=O)N[C@@H](CCSC)C(=O)N[C@@H](Cc1cnc[nH]1)C(=O)N[C@@H](CC(N)=O)C(=O)N[C@@H](CC(C)C)C(=O)NCC(=O)N[C@@H](CCCCN)C(=O)N[C@@H](Cc1cnc[nH]1)C(=O)N[C@@H](CC(C)C)C(=O)N[C@@H](CC(N)=O)C(=O)N[C@@H](CO)C(=O)N[C@@H](CCSC)C(=O)N[C@@H](CCC(=O)O)C(=O)N[C@@H](CCCNC(=N)N)C(=O)N[C@H](C(=O)N[C@@H](CCC(=O)O)C(=O)N[C@@H](Cc1c[nH]c2ccccc12)C(=O)N[C@@H](CC(C)C)C(=O)N[C@@H](CCCNC(=N)N)C(=O)N[C@@H](CCCCN)C(=O)N[C@@H](CCCCN)C(=O)N[C@@H](CC(C)C)C(=O)N[C@@H](CCC(N)=O)C(=O)N[C@@H](CC(=O)O)C(=O)N[C@H](C(=O)N[C@@H](Cc1cnc[nH]1)C(=O)N[C@@H](CC(N)=O)C(=O)N[C@@H](Cc1ccccc1)C(N)=O)C(C)C)C(C)C

Reference: ChEMBL document CHEMBL4024754, “Development of Potent, Protease-Resistant Agonists of the Parathyroid Hormone Receptor with Broad β Residue Distribution” (J Med Chem, 2017)
